ChEMBL document CHEMBL1147553, “Betulinic acid and its derivatives as anti-angiogenic agents” (Bioorg Med Chem Lett, 2004)
In brackets after ≈: the same amount, converted by molar mass.

What was measured:
[1] = Endothelial cell specificity of compound was determined as cytotoxicity on human tumor cell line PA-1 to that of endothelial cell; format: functional
Procedure, shortened: (§1)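 Cells (10⁴) exposed in triplicate wells to 0.5–10 µg/mL compound from DMSO stock (final DMSO <0.1%). Cells grown in DMEM with L-glutamine, 25 mM HEPES, 10% FBS and antibiotics at 37 °C, 5% CO2. MTT read-out after 120 h. IC50 is the mean of three experiments. Specificity ratio is IC50 in tumor cell divided by IC50 in ECV304.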

[2] = Endothelial cell specificity of compound was determined as cytotoxicity on human tumor cell line A549 to that of endothelial cell; format: functional; procedure, shortened: as §1
ECV-304 = experiment: Half-maximal cytotoxic concentration of compound against endothelial cell line ECV304; format: functional, cell-based; details: Homo sapiens; procedure, shortened: as §1
[3] = Endothelial cell specificity of compound was determined as cytotoxicity on human tumor cell line L132 to that of endothelial cell; format: functional; procedure, shortened: as §1
[4] = Endothelial cell specificity of compound was determined as cytotoxicity on human tumor cell line DU145 to that of endothelial cell; format: functional; procedure, shortened: as §1

## CC(C)[C@@H]1CC[C@]2(C(=O)O)CC[C@]3(C)C(CCC4[C@@]5(C)CC/C(=N\Nc6ccc(F)cc6)C(C)(C)C5CC[C@]43C)C12 (stereo not given in full)
[1]
  ECS ratio: 1.4
[2]
  ECS ratio: 20
ECV-304
  IC50: 0.35 mg/L (≈ 0.62 µM)
[3]
  ECS ratio: 11.1
[4]
  ECS ratio: 3.7

## CC(C)[C@@H]1CC[C@]2(C(=O)O)CC[C@]3(C)C(CCC4[C@@]5(C)CC/C(=N\Nc6c(Cl)cc(Cl)cc6Cl)C(C)(C)C5CC[C@]43C)C12 (stereo not given in full)
[1]
  ECS ratio: 5.2
[2]
  ECS ratio: 19
ECV-304
  IC50: 0.21 mg/L (≈ 0.323 µM)
[3]
  ECS ratio: 11.4
[4]
  ECS ratio: 6.6

## CC(C)[C@@H]1CC[C@]2(C(=O)O)CC[C@]3(C)C(CCC4[C@@]5(C)CC(Br)[C@H](O)C(C)(C)C5CC[C@]43C)C12 (stereo not given in full)
[1]
  ECS ratio: 7.4
[2]
  ECS ratio: 11.5
ECV-304
  IC50: 0.27 mg/L (≈ 0.502 µM)
[3]
  ECS ratio: 3.1
[4]
  ECS ratio: 7

## CC(C)[C@@H]1CC[C@]2(C(=O)O)CC[C@]3(C)C(CCC4[C@@]5(C)CC/C(=N\NC(=O)c6ccccc6)C(C)(C)C5CC[C@]43C)C12 (stereo not given in full)
[1]
  ECS ratio: 4.3
[2]
  ECS ratio: 27.7
ECV-304
  IC50: 0.39 mg/L (≈ 0.678 µM)
[3]
  ECS ratio: 1
[4]
  ECS ratio: 7.7

## C=C(C)[C@@H]1CC[C@]2(C(=O)O)CC[C@]3(C)[C@H](CC[C@@H]4[C@@]5(C)CC[C@H](O)C(C)(C)[C@@H]5CC[C@]43C)[C@@H]12 [BETULINIC ACID]
[1]
  ECS ratio: 3.2
[2]
  ECS ratio: 1.1
ECV-304
  IC50: 1.26 mg/L (≈ 2.76 µM)
[3]
  ECS ratio: 1
[4]
  ECS ratio: 2.2

## C=C(C)[C@@H]1CC[C@]2(C(=O)O)CC[C@]3(C)[C@H](CC[C@@H]4[C@@]5(C)CCC(=O)C(C)(C)[C@@H]5CC[C@]43C)[C@@H]12 [BETUNOLIC ACID]
[1]
  ECS ratio: 9.2
[2]
  ECS ratio: 9.8
ECV-304
  IC50: 0.28 mg/L (≈ 0.616 µM)
[3]
  ECS ratio: 3.2
[4]
  ECS ratio: 14.2
